An excerpt weighted towards active compounds, which were near 2.1% of everything screened.
SMARCA2 act: SMARCA2 (BRM) function activators, primary screen, cell-based, luminescence, high throughput; actives 1% (n = 370,000); MG213 cells, MMTV-luciferase reporter, dexamethasone, overnight; AID 652017, 2013; activation, % at 9.1 µM; in the data active = activation above about 7.8%
MC4R ag barr: MC4R agonists recruiting beta-arrestin, primary screen, cell-based, luminescence, agonist arm of biased-ligand search; Melanocortin receptor 4 (Homo sapiens), P32245; U2OS MC4R beta-arrestin complementation; percent of melanotan II response, DMSO zero; activation, % at 8.9 µM; actives 0.98% (n = 360,000); AID 540308, 2011;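 active = activation above a per-plate cutoff, the mean activation of sample wells on that plate plus 3 SD, cut at about 8% in these data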
Target sequence (P32245 whole entry, looked up): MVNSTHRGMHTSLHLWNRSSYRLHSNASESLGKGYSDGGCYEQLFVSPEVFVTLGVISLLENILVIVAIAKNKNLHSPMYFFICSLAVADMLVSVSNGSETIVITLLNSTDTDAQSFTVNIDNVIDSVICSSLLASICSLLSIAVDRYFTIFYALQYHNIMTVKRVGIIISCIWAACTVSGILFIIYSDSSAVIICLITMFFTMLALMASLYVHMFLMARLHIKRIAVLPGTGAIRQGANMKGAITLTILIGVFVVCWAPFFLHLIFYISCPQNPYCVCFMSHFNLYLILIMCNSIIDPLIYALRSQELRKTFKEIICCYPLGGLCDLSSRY
MC4R antagonist: MC4R antagonists of cAMP signaling, primary screen, cell-based, TR-FRET, antagonist arm of biased-ligand search; Melanocortin receptor 4 (Homo sapiens), P32245; MC4R-expressing cells, MTII-stimulated cAMP, LANCE TR-FRET; inhibition, % at 6.5 µM; actives 0.48% (n = 360,000); AID 540295, 2011;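 active = inhibition above its plate's cutoff, the mean of tested wells on that plate plus 3 SD, cut at about 29% in these data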
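System – human MC4R-expressing U2OS cells · Also added – Melanotan II · Dosing – one concentration, 6.5 µM nominal · Timing – 30-min compound, 1-h challenge, 1-h detection, room temperature · Measured by – Eu-cAMP/anti-cAMP TR-FRET, emission 671 nm · Replicates – singlicate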
F508del corr: F508del CFTR correction, initial screen, CFBE line, single point. CFBE cells, YFP halide quenching; stimulated with forskolin plus potentiator P3; % fluorescence drop versus neutral controls. actives 0.36% (n = 350,000). activity (quench increase), % at 7.58 µM. AID 720511, 2013;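 active = mean added fluorescence quench of at least 8% versus neutral control, with both replicates also reaching 8%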;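 also: cells transiently co-express mutant CFTR-F508del with the halide-sensitive YFP; corrector assay measuring rescue of mutant channel to the surface after 24 h compound exposure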
SMARCA2 conf: SMARCA2 (BRM) function activators, confirmation, cell-based, luminescence, triplicate; shares compounds with SMARCA2 act; MG213 cells, MMTV-luciferase with dexamethasone, overnight; MG213 cells expressing E1A, Rb sequestered; DMSO wells 0%, reference activator 100%; activation, % at 9.1 µM; actives 30% (n = 3,500); AID 652260, 2013;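 active = activation above its plate's cutoff, the mean activation of tested wells plus 3 SD, cut at about 7.9% in these data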
GAL4-VP16 Luc: GAL4-VP16 luciferase reporter activation, counter-screen for SMARCA2 (BRM) activator project, cell-based, pG5luc, luminescence, high throughput; activation, % at 9.1 µM; HEK293 GAL4-VP16 pG5luc reporter; scaled: DMSO wells 0%, SAHA wells 100%; actives 41% (n = 3,500); shares compounds with SMARCA2 act; AID 686939, 2013;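 active = activation above the solvent-only control well mean plus 3 SD, averaged across control plates, cut at about 5.2% in these data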
Of the large screens only hits and unclear results are named; the others gave an inactive call (follow-up assays come after a bar, where shown).

O=C(CCNc1ccc(F)cc1)c1cccc([N+](=O)[O-])c1	none (no result: F508del corr)
CCOc1ccc(Nc2nc(N)c([N+](=O)[O-])c(N3CCN(CC)CC3)n2)cc1	SMARCA2 act 12 | SMARCA2 conf inactive | GAL4-VP16 Luc inactive
COc1cc(/C=N/NS(=O)(=O)c2ccc(C)cc2)ccc1OCc1cccc(C(=O)O)c1	SMARCA2 act 9.5 | SMARCA2 conf inactive | GAL4-VP16 Luc 18.9
O=C(Nc1ncc(Cc2cccc(C(F)(F)F)c2)s1)C1CCCO1 (configuration not stated)	none
CCc1ccc(-c2nc(CN3CCC(C(=O)N4CCN(c5ccccn5)CC4)CC3)c(C)o2)cc1	none (no result: F508del corr)
COc1cccc2sc(Nc3nnc(-c4cccs4)o3)nc12	SMARCA2 act 15.2 (no result: F508del corr) | SMARCA2 conf inactive | GAL4-VP16 Luc 14.1
O=C(c1cnccn1)N1CC(=O)N2[C@@H](CO)[C@H](c3ccc(C#CC4CCCC4)cc3)[C@@H]2C1	none (no result: SMARCA2 act, MC4R ag barr, MC4R antagonist)
Cc1c(NC(=O)C(C)OC(=O)c2cccnc2)c(=O)n(-c2ccccc2)n1C (configuration not stated)	SMARCA2 act 8.3 | SMARCA2 conf inactive | GAL4-VP16 Luc inactive
CCCNC(=O)N1CC2(C1)CN(C(=O)c1cccnc1)[C@H](CO)c1[nH]c3cc(OC)ccc3c12	none (no result: SMARCA2 act, MC4R ag barr, MC4R antagonist)
O=C1CCC/C(=N/NC(=O)C2CCN(S(=O)(=O)c3cccs3)CC2)C1	SMARCA2 act 8.7 | SMARCA2 conf inactive | GAL4-VP16 Luc inactive
Cc1ccc(C(=O)NNC(=O)Cc2cccs2)cc1	SMARCA2 act 9.1 (no result: F508del corr) | SMARCA2 conf inactive | GAL4-VP16 Luc inactive
Cc1nc2c(sc3nc(N4CCOCC4)c4c(c32)CC(C)(C)OC4)c(-c2ccc(Cl)cc2)c1C(=O)O	SMARCA2 act 8.4 | SMARCA2 conf inactive | GAL4-VP16 Luc inactive
O=C(O)c1ccc(/C=N/Nc2ccc(F)cc2F)cc1	SMARCA2 act 10.9 | SMARCA2 conf inactive | GAL4-VP16 Luc inactive
O=C(C[C@H]1C=C[C@H](NC(=O)CN2CCOCC2)[C@H](CO)O1)NCc1cccc(F)c1	none (no result: SMARCA2 act, MC4R ag barr, MC4R antagonist)
CCN(CCn1cccn1)C(=O)CCc1nnc(-c2ccc3c(c2)OCO3)o1	none (no result: F508del corr)
CCNC(=O)C[C@@H]1CC[C@H]2[C@@H](COC[C@@H](O)CN2C(=O)CC)O1	none (no result: SMARCA2 act, MC4R ag barr, MC4R antagonist)
Cc1nn(C)cc1CNC(=O)Nc1ccc(Cl)c(Cl)c1	SMARCA2 act 8.0 (no result: F508del corr) | SMARCA2 conf inactive | GAL4-VP16 Luc 6.9
O=C1NCCCC1C(=O)N/N=C/c1ccccc1 (configuration not stated)	SMARCA2 act 8.8 (no result: F508del corr) | SMARCA2 conf inactive | GAL4-VP16 Luc inactive
CO[C@@H]1CN(C)C(=O)c2ccc(NS(C)(=O)=O)cc2OC[C@@H](C)N(C(=O)NC(C)C)C[C@@H]1C	none (no result: SMARCA2 act, MC4R ag barr, MC4R antagonist)
COC(=O)[C@@H]1[C@@H](CO)[C@@H]2Cn3c(ccc(-c4cccc(F)c4)c3=O)[C@@H]2N1Cc1ccncc1	none (no result: SMARCA2 act, MC4R ag barr, MC4R antagonist)
O=C(Nc1nnc(C(F)(F)F)s1)c1cccnc1	SMARCA2 act 9.0 (no result: F508del corr) | SMARCA2 conf inactive | GAL4-VP16 Luc 9.3
CCCn1c(=NC(=O)c2ccco2)c(C(=O)OCC)cc2c(=O)n3ccccc3nc21	SMARCA2 act 13 (no result: F508del corr) | SMARCA2 conf inactive | GAL4-VP16 Luc inactive
COC(=O)C[C@H]1CC[C@H]2[C@@H](COc3ccc(NC(=O)Nc4cccc(C)c4)cc3C(=O)N2C)O1	none (no result: SMARCA2 act, MC4R ag barr, MC4R antagonist)
Cc1occc1C(=O)NNC(=S)Nc1ccccc1	SMARCA2 act 9.3 | SMARCA2 conf inactive | GAL4-VP16 Luc 6.8
COc1cc(C)ccc1OCCCOc1ccccc1Cl	SMARCA2 act 9.5 (no result: F508del corr) | SMARCA2 conf 13 | GAL4-VP16 Luc 8.9
Cc1ccc(NCCC(=O)c2cccc([N+](=O)[O-])c2)cc1	SMARCA2 act 9.4 (no result: F508del corr) | SMARCA2 conf 8.0 | GAL4-VP16 Luc inactive
Fc1ccc(N/N=C/c2ccncc2)c(F)c1	none (no result: F508del corr)
Cc1ccccc1C(=O)NNC(=O)Cc1ccccc1	none (no result: F508del corr)
CCCc1cn(CC[C@H]2CC[C@@H](NS(=O)(=O)c3ccc(-c4ccccc4)cc3)[C@H](CO)O2)nn1	none (no result: SMARCA2 act, MC4R ag barr, MC4R antagonist)
Cc1nn(CCOc2ccccc2)c(=O)n1-c1c(F)cccc1F	SMARCA2 act 9.8 (no result: F508del corr) | SMARCA2 conf inactive | GAL4-VP16 Luc 8.0
C[C@@H]1CN([C@H](C)CO)S(=O)(=O)c2ccc(C#CC3CCCCC3)cc2O[C@H]1CN(C)Cc1cccnc1	none (no result: SMARCA2 act, MC4R ag barr, MC4R antagonist)
COc1ccc(-c2coc3cc(O)ccc3c2=O)cc1O	SMARCA2 act 8.0 | SMARCA2 conf 13 | GAL4-VP16 Luc 11
CC(=O)N(C)C[C@H]1Oc2ncc(C#Cc3cccc(F)c3)cc2C(=O)N([C@@H](C)CO)C[C@@H]1C	none (no result: SMARCA2 act, MC4R ag barr, MC4R antagonist)
NC(=O)C1CC(=O)N(c2ccc(OCc3c(F)cccc3Cl)cc2)C1 (configuration not stated)	none
COc1cc(/C=C/C(=O)O)cc2c1OCCO2	SMARCA2 act 8.0 | SMARCA2 conf inactive | GAL4-VP16 Luc inactive
COCc1cc(=O)n2[nH]c(-c3ccc(C)cc3)cc2n1	SMARCA2 act 10 (no result: F508del corr) | SMARCA2 conf 8.9 | GAL4-VP16 Luc inactive
N#Cc1cc(Oc2cccc3cccnc23)c(-n2nnc3ccccc32)cc1C#N	SMARCA2 act 14 | SMARCA2 conf inactive | GAL4-VP16 Luc inactive
O=C(CNC(=O)c1ccccc1F)NCCc1ccc(Cl)cc1Cl	SMARCA2 act 9.5 | SMARCA2 conf inactive | GAL4-VP16 Luc inactive
O=S(=O)(N[C@@H]1CC[C@H](CCn2cc(C3(O)CCCC3)nn2)O[C@H]1CO)c1ccc(Cl)cc1	none (no result: SMARCA2 act, MC4R ag barr, MC4R antagonist)
O=C(NCC1CCCO1)c1sc2cc(Cl)ccc2c1Cl (configuration not stated)	SMARCA2 act 10 (no result: F508del corr) | SMARCA2 conf 8.4 | GAL4-VP16 Luc 9.4
C(=N\Nc1ncnc2ccccc12)/c1ccccc1	SMARCA2 act 9.2 | SMARCA2 conf 10.8 | GAL4-VP16 Luc 9.1
C[C@H](CO)N1C[C@H](C)[C@H](CN(C)C(=O)Cc2ccccc2)OCCCC[C@H](C)Oc2ccc(NC(=O)Nc3cccc4ccccc34)cc2C1=O	none (no result: SMARCA2 act, MC4R ag barr, MC4R antagonist)
C[C@H]1CN([C@@H](C)CO)C(=O)c2cc(NC(=O)Cn3cnnn3)ccc2O[C@@H]1CN(C)Cc1ccc(C(=O)O)cc1	none (no result: SMARCA2 act, MC4R ag barr, MC4R antagonist)
COc1ccc(C(=O)C(CN2CCCC2)c2ccccc2)cc1 (configuration not stated)	none (no result: F508del corr)
CO[C@H](CN(C)Cc1nccs1)[C@@H](C)CN([C@@H](C)CO)S(=O)(=O)c1ccc(C)cc1	none (no result: SMARCA2 act, MC4R ag barr, MC4R antagonist)
O=C(N[C@H]1C=C[C@H](CC(=O)N2CCCCC2)O[C@H]1CO)c1ccccn1	none (no result: SMARCA2 act, MC4R ag barr, MC4R antagonist)
COc1ccc(S(=O)(=O)N(C)C[C@H]2Oc3ccc(NS(C)(=O)=O)cc3C(=O)N([C@@H](C)CO)C[C@H]2C)cc1	none (no result: SMARCA2 act, MC4R ag barr, MC4R antagonist)
COc1ccc(C2=Nn3c(nnc3-c3ccco3)SC2)cc1OC	SMARCA2 act 8.2 (no result: F508del corr) | SMARCA2 conf 13 | GAL4-VP16 Luc 9.2
COc1ccc(C2=Nn3c(nnc3-c3ccccc3OC)SC2)cc1OC	SMARCA2 act 16 (no result: F508del corr) | SMARCA2 conf 16 | GAL4-VP16 Luc 12
